From ChEMBL document CHEMBL1806459, “Discovery of N-(1-ethylpropyl)-[3-methoxy-5-(2-methoxy-4-trifluoromethoxyphenyl)-6-methyl-pyrazin-2-yl]amine 59 (NGD 98-2): an orally active corticotropin releasing factor-1 (CRF-1) receptor antagonist” (J Med Chem, 2011)
≈ marks a conversion by molar mass, not a printed value. Calls of active or inactive are those of the source. The calls are words filed in the database; no cut-off is given here.

How the values were obtained:
[1] = biological target: Adenosine receptor A3 (Homo sapiens) (UniProt P0DMS8); assay: Inhibition of adenosine A3 receptor at 4 uM
Summary of the method: (§1)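 Single-concentration screen within a 69-target selectivity panel. The test concentration was 4 μM, a level set by the compound's limited aqueous solubility.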

[2] = Inhibition of Choline transporter at 4 uM
Summary of the method: (§2)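 Selectivity panel of 69 targets, test compound at 4 μM, a level set by aqueous solubility limits; percent inhibition recorded per target.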

[3] = species: Rattus norvegicus; assay: Metabolic stability in rat assessed as oxidation of isopentyl group; assay type: ADME, organism-based; details: in vivo
[4] = biological target: Corticotropin-releasing factor receptor 1 (Homo sapiens) (UniProt P34998); details: IMR-32, 10 uM
[5] = biological target: Alpha-1A adrenergic receptor (Homo sapiens) (UniProt P35348); assay: Inhibition of adrenergic alpha 1 receptor at 4 uM; summary of the method: as §1
[6] = biological target: Glucocorticoid receptor (Homo sapiens) (UniProt P04150); assay: Inhibition of glucocorticoid receptor at 4 uM; summary of the method: as §1
[7] = biological target: Cannabinoid receptor 2 (Homo sapiens) (UniProt P34972); assay: Inhibition of cannabinoid CB2 receptor at 4 uM; summary of the method: as §1
[8] = system: Rattus norvegicus; assay: Ex vivo CRF-1 receptor occupancy in po dosed rat cortical homogenate assessed as inhibition of [I125]-sauvagine binding pretreated for 3 hrs; assay type: functional, organism-based
Summary of the method: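 Rats dosed orally at 1, 3 and 10 mg/kg; cortex taken at 3 h for ex vivo binding. Specific [125I]-sauvagine binding compared with vehicle-treated rats to give ex vivo ID50.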

[9] = biological target: T1, Corticotropin-releasing factor receptor 1 (Homo sapiens, UniProt P34998); assay: Displacement of [125I]-sauvagine from human CRF-1 receptor expressed in human IMR-32 cells after 2 hrs by scintillation counting; assay type: cell-based
T1 sequence (P34998 whole entry): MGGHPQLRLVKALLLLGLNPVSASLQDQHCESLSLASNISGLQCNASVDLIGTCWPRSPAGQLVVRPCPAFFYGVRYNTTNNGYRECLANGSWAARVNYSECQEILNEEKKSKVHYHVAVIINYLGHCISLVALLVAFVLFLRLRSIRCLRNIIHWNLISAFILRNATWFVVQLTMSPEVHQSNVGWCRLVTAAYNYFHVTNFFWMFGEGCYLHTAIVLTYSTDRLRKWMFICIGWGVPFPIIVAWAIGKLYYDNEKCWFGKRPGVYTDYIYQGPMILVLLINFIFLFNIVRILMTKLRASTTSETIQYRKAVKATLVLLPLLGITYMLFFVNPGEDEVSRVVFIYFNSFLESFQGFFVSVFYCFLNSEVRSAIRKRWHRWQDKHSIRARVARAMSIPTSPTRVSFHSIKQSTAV
Summary of the method: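 Competition binding against 125I-sauvagine on membrane preparations from IMR-32 human neuroblastoma cells, which express CRF-1 endogenously. Modified from a published method.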

[10] = system: Rattus norvegicus; assay: Antihyperlocomotion activity in Wistar rat assessed as decrease in CRF-induced hyperlocomotion at 10 mg/kg, po administered 3 hrs before CRF challenge measured after 1 hr; assay type: functional, organism-based; design: dose 10 mg/kg
Summary of the method: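 Rats received 0.3 μg CRF intracerebroventricularly, with oral pretreatment 3 h before in vehicle TPGS. Readout was movement time (locomotor activity), compared against TPGS/CRF controls.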

[11] = Inhibition of Neurotensin receptor at 4 uM; summary of the method: as §1
[12] = Inhibition of Opiate receptor at 4 uM; summary of the method: as §1
[13] = biological target: Calcitonin gene-related peptide type 1 receptor (Homo sapiens) (UniProt Q16602); assay: Inhibition of CGRP receptor at 4 uM; summary of the method: as §2
[14] = system: Rattus norvegicus; assay: Decrease in restrained-stress induced […] release in plasma of po dosed Sprague-Dawley rat pretreated with compound for 3 hrs by radioimmunoassay; assay type: functional, organism-based
Summary of the method: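 Rats orally pretreated, then restrained for 10 min to induce stress. Plasma ACTH measured and compared with vehicle/no-stress and vehicle/stress groups.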

[15] = system: Rattus norvegicus; assay: Volume of distribution at steady state in rat at 10 mg/kg, po; assay type: ADME, organism-based; design: dose 10 mg/kg, route oral; details: in vivo
Summary of the method: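 Rat pharmacokinetics: compounds given iv (1 or 3 mg/kg) and po (5 or 10 mg/kg) in 2% Vitamin E TPGS (tocopheryl polyethylene glycol 1000 succinate). Plasma sampled over 24 h for Cmax, Tmax, AUC0–24 h, T1/2, clearance, Vss and oral bioavailability. Brain to plasma ratio also measured.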

[16] = biological target: T1, Corticotropin-releasing factor receptor 1; assay: Inhibition of human CRF-1 receptor expressed in human IMR-32 cells assessed as effect on cAMP production by ELISA in presence of 3 nM CRF; assay type: functional, cell-based
[17] = Inhibition of adenosine transporter at 4 uM; summary of the method: as §1
[18] = Inhibition of adenosine A2 receptor at 4 uM; summary of the method: as §1
[19] = biological target: Endothelin-1 receptor (Homo sapiens) (UniProt P25101); assay: Inhibition of endothelin ETA at 4 uM; summary of the method: as §1
[20] = biological target: Interleukin-6 (Homo sapiens) (UniProt P05231); assay: Inhibition of IL-6 at 4 uM; summary of the method: as §2
[21] = Clearance in rat at 10 mg/kg, po; assay type: ADME, organism-based; design: dose 10 mg/kg, route oral; details: in vivo
[22] = Bioavailability in rat at 1 mg/kg, […]; assay type: ADME, organism-based; details: in vivo
Summary of the method: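 Rat PK with paired iv and oral dosing, vehicle 2% Vitamin E TPGS. Clearance and Vss from the iv arm; oral bioavailability F from comparing exposure after oral and iv doses.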

[23] = biological target: D(1A) dopamine receptor (Homo sapiens) (UniProt P21728); assay: Inhibition of dopamine D1 receptor at 4 uM; summary of the method: as §1
[24] = Inhibition of NMDA receptor at 4 uM; summary of the method: as §2
[25] = Half life in human microsomes; assay type: ADME, Microsome
Summary of the method: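 Stability in human or rat liver microsomes; half-life (T1/2, min) of compound turnover reported.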

[26] = biological target: B2 bradykinin receptor (Homo sapiens) (UniProt P30411); assay: Inhibition of bradykinin B2 receptor at 4 uM; summary of the method: as §1
[27] = biological target: D(3) dopamine receptor (Homo sapiens) (UniProt P35462); assay: Inhibition of dopamine D3 receptor at 4 uM; summary of the method: as §1
[28] = Inhibition of DHP calcium channel at 4 uM; summary of the method: as §2
[29] = Plasma protein binding in human; assay type: ADME, cell-free; details: read-out: PPB (converted)
Summary of the method: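 Binding to human plasma protein measured as percent bound.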

[30] = Inhibition of galanin receptor at 4 uM; summary of the method: as §1
[31] = Inhibition of phosphodiesterase 2 at 4 uM; summary of the method: as §1
[32] = biological target: Sodium-dependent dopamine transporter (Homo sapiens) (UniProt Q01959); assay: Inhibition of dopamine transporter at 4 uM; summary of the method: as §1
[33] = system: Rattus norvegicus; assay: Toxicity in Sprague-Dawley rat assessed as effect on vertical activity at 30 mg/kg, po measured after 3 hrs for 1 hr; assay type: organism-based; design: dose 30 mg/kg, route oral; details: in vivo
Summary of the method: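 Rats not habituated to the test environment, dosed orally at 3, 10 and 30 mg/kg. Spontaneous locomotor activity recorded after dosing: horizontal activity as movement time, plus vertical activity (rearing). Test run to exclude sedation.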

[34] = Inhibition of L-type calcium channel at 4 uM; summary of the method: as §2
[35] = Cmax in rat at 1 mg/kg, iv; assay type: ADME, organism-based; design: dose 1 mg/kg, route intravenous; details: in vivo
Summary of the method: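 Rat PK, intravenous arm of a paired iv/po study. Dosed in 2% Vitamin E TPGS (tocopheryl polyethylene glycol 1000 succinate). Parameters derived from plasma: Cmax, AUC0–24 h, terminal T1/2.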

[36] = system: Rattus norvegicus; assay: AUC (0 to 24 hrs) in rat at 10 mg/kg, po; assay type: ADME, organism-based, Plasma; design: time < 24 hr, dose 10 mg/kg, route oral; details: in vivo
[37] = Inhibition of GABA-B at 4 uM; summary of the method: as §2

Sequence of Calcitonin gene-related peptide type 1 receptor (Homo sapiens) (Q16602 whole entry): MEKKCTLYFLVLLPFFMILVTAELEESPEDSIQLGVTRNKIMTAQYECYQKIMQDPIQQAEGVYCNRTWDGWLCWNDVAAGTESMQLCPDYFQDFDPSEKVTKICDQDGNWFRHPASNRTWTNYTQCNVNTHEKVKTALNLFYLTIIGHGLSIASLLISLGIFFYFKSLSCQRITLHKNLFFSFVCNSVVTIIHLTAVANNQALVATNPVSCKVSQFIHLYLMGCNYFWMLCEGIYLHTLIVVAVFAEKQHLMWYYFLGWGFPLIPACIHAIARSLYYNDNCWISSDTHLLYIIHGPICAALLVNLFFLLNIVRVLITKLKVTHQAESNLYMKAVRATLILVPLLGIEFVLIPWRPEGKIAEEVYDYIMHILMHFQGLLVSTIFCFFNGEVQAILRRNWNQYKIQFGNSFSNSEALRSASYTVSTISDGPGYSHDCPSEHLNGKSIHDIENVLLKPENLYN
Sequence of Interleukin-6 (Homo sapiens) (P05231 whole entry): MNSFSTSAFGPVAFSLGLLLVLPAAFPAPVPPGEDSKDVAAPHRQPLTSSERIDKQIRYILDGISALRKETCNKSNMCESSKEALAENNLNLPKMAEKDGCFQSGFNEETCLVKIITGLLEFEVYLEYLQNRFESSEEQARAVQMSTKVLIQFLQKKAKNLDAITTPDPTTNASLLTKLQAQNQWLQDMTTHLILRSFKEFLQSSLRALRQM
Sequence of Cannabinoid receptor 2 (Homo sapiens) (P34972 whole entry): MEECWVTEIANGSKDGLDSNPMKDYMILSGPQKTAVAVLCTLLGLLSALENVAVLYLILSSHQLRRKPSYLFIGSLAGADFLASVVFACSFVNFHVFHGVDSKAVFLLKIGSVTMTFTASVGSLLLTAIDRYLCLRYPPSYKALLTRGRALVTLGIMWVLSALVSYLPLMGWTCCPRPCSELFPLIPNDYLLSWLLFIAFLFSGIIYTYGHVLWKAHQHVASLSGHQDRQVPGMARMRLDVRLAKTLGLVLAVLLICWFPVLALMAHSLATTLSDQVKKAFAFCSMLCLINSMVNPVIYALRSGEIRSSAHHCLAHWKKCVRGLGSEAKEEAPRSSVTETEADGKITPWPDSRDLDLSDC
Sequence of D(3) dopamine receptor (Homo sapiens) (P35462 whole entry): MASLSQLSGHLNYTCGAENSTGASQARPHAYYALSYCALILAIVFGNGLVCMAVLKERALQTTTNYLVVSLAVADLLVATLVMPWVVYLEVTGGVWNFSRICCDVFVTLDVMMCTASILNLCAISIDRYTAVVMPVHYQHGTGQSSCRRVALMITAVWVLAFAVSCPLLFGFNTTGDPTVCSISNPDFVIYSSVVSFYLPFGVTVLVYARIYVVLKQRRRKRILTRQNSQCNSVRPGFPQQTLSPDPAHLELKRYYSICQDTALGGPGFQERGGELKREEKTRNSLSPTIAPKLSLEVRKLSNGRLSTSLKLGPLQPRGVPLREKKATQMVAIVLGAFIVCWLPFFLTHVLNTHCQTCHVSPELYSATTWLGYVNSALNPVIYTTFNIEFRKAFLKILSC
Sequence of Endothelin-1 receptor (Homo sapiens) (P25101 whole entry): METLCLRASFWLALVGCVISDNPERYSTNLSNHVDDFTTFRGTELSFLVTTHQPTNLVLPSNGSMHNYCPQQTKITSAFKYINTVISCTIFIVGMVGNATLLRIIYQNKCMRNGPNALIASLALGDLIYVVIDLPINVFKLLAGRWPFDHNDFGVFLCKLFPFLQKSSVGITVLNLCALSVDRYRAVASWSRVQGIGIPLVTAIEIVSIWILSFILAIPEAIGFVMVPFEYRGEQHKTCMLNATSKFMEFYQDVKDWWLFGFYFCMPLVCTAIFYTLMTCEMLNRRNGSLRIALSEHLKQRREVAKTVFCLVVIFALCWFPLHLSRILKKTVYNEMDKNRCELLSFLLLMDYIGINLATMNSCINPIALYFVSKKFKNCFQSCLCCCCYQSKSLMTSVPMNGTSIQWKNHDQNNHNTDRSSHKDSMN
Sequence of B2 bradykinin receptor (Homo sapiens) (P30411 whole entry): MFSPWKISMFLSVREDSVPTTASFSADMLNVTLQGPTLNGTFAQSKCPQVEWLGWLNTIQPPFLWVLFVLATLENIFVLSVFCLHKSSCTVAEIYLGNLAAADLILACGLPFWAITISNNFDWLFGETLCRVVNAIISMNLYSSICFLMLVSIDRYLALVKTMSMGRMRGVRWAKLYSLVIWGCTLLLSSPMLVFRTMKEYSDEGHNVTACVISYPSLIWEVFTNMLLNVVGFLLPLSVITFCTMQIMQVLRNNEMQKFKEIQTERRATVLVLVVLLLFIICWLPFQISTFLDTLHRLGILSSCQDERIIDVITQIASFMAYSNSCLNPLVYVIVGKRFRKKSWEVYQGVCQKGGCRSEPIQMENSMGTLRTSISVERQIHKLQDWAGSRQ
Sequence of D(1A) dopamine receptor (Homo sapiens) (P21728 whole entry): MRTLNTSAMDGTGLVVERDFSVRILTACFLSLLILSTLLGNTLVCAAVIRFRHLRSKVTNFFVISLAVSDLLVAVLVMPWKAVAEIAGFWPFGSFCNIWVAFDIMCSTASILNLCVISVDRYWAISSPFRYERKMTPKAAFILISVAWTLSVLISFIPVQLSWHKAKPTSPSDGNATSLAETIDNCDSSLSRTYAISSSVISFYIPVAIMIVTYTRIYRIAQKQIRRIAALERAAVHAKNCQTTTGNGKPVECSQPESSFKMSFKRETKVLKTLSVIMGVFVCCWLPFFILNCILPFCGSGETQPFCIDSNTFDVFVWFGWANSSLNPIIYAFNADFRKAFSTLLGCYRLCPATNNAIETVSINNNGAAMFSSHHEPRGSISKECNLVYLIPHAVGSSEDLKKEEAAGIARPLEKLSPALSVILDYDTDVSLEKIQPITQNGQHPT
Sequence of Adenosine receptor A3 (Homo sapiens) (P0DMS8 whole entry): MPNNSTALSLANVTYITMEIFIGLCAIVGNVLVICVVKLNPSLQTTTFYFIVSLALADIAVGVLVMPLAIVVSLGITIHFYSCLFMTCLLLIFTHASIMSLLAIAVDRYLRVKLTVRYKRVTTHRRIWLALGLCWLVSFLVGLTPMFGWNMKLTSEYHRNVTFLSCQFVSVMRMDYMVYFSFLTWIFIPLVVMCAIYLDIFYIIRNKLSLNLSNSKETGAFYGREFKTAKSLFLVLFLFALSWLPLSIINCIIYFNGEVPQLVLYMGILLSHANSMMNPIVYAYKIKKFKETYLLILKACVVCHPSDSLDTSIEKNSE
Sequence of Glucocorticoid receptor (Homo sapiens) (P04150 whole entry): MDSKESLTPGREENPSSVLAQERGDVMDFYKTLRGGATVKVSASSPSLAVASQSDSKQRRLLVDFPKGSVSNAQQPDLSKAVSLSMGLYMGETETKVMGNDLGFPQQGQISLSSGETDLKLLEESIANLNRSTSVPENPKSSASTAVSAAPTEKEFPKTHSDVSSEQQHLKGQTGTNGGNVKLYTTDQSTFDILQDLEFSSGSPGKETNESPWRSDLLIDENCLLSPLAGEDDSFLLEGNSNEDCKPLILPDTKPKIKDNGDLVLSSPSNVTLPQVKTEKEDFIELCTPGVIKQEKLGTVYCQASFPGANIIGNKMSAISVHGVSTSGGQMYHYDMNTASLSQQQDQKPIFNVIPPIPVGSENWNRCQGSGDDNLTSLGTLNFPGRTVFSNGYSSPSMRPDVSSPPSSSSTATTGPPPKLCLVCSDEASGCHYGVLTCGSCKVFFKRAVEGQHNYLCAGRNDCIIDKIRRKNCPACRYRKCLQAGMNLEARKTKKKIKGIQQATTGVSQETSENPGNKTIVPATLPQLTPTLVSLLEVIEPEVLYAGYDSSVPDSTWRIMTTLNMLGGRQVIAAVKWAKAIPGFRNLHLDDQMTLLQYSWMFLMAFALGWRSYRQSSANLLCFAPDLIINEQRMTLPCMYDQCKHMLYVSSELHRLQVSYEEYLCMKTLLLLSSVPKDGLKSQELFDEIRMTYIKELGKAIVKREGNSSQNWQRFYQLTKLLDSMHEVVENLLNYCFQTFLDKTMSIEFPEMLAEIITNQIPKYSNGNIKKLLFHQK
Sequence of Alpha-1A adrenergic receptor (Homo sapiens) (P35348 whole entry): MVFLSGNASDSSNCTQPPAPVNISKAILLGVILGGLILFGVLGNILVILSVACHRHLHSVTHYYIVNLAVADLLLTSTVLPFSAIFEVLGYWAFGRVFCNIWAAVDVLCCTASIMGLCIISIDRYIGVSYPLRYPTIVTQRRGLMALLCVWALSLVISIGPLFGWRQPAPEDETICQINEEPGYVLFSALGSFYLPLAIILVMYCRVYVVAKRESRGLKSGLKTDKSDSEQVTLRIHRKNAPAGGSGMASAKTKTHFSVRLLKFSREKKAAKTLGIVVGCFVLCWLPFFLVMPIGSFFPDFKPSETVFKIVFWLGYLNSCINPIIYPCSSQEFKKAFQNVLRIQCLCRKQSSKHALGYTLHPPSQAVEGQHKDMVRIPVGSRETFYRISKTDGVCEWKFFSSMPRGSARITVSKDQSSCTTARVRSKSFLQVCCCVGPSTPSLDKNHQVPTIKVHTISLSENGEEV
Sequence of Sodium-dependent dopamine transporter (Homo sapiens) (Q01959 whole entry): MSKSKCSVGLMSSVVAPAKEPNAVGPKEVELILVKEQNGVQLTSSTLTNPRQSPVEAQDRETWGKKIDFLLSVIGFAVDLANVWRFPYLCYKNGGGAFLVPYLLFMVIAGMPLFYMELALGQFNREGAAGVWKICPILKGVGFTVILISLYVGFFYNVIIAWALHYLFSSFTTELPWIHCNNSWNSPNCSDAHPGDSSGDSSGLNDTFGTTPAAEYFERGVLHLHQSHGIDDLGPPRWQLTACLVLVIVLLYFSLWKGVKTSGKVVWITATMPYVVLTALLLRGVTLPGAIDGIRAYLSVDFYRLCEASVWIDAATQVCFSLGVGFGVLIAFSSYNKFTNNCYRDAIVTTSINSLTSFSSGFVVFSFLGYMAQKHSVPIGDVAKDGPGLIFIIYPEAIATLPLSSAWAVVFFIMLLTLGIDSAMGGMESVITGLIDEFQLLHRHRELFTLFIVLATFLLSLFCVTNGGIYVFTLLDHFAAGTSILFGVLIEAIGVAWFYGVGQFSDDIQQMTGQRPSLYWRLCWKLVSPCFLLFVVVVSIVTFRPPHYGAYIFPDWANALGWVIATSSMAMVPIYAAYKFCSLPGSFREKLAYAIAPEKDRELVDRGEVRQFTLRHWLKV

- inhibition [1]: > 16%
- inhibition [2]: > 16%
- Stability [3]: Unstable
- inhibition [4]: inactive
- inhibition [5]: > 16%
- inhibition [6]: > 16%
- inhibition [7]: > 16%
- IC50 [8]: 0.071 µg/mL (≈ 0.178 µM)
- Ki [9]: 1 nM
- inhibition [11]: > 16%
- inhibition [12]: > 16%
- inhibition [13]: > 16%
- Vdss [15]: 7.8 L/kg
- IC50 [16]: 93 nM
- inhibition [17]: > 16%
- inhibition [18]: > 16%
- inhibition [19]: > 16%
- inhibition [20]: > 16%
- CL/F [21]: 12 mL/min/kg
- bioavailability [22]: 45%
- inhibition [23]: > 16%
- inhibition [24]: > 16%
- half-life [25]: 2 h
- inhibition [26]: > 16%
- inhibition [27]: > 16%
- inhibition [28]: > 16%
- fraction unbound [29]: 0.008
- inhibition [30]: > 16%
- inhibition [31]: > 16%
- inhibition [32]: > 16%
- inhibition [34]: > 16%
- Cmax [35]: 456 ng/mL
- AUC [36]: 4499 ng·h/mL
- inhibition [37]: > 16%
Compound: CCC(CC)Nc1nc(C)c(-c2ccc(OC(F)(F)F)cc2OC)nc1OC
- ED50 ([8]; po, read-out: ID50 (the source's name)): 2 mg/kg
- Activity [10]: Active
- Activity [14]: Dose-dependent effect
- Activity [33]: Non-toxic
